Source: ChEMBL document CHEMBL1129272, “Identification of the first retinoid X, receptor homodimer antagonist” (J Med Chem, 1996)

Tests used:
[1] = biological target: T1, Retinoic acid receptor gamma (Homo sapiens, UniProt P13631); assay: Transcriptional activation of Retinoic acid receptor RAR gamma
T1 sequence (P13631 whole entry): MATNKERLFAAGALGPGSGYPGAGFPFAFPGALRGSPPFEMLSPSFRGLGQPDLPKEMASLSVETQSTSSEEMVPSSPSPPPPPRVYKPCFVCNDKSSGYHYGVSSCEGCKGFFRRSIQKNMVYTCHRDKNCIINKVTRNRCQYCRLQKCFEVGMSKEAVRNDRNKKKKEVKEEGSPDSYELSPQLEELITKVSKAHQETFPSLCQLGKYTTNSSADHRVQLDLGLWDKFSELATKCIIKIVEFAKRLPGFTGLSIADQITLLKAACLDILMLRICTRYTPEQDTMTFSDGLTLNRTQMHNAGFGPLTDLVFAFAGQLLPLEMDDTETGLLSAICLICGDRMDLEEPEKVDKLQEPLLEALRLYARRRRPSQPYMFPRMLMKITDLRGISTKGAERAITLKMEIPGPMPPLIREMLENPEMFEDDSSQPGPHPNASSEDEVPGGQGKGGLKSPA
Procedure, shortened: (§1)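 CV-1 cells were transiently cotransfected with the receptor expression vector, a ΔMTV-TREp-Luc reporter and an RSV-β-Gal internal control, then incubated with compound (log dilutions, 1 x 10^-12 to 1 x 10^-5 M). Luciferase was normalized by β-galactosidase. Response is % of the all-trans-RA maximum, giving EC50. Three experiments, triplicates at each concentration.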

[2] = biological target: T1, Retinoic acid receptor gamma; assay: Inhibition of [3H]ATRA binding to Retinoic acid receptor RAR gamma
Procedure, shortened: (§2)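 Receptors expressed recombinantly in a baculovirus system. Binding was measured by competition against 5 nM [3H]-all-trans-RA. Ki was calculated by the Cheng–Prusoff method.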

[3] = biological target: T2, Retinoic acid receptor alpha (Homo sapiens, UniProt P10276); assay: Inhibition of [3H]ATRA binding to Retinoic acid receptor RAR alpha; procedure, shortened: as §2
T2 sequence (P10276 whole entry): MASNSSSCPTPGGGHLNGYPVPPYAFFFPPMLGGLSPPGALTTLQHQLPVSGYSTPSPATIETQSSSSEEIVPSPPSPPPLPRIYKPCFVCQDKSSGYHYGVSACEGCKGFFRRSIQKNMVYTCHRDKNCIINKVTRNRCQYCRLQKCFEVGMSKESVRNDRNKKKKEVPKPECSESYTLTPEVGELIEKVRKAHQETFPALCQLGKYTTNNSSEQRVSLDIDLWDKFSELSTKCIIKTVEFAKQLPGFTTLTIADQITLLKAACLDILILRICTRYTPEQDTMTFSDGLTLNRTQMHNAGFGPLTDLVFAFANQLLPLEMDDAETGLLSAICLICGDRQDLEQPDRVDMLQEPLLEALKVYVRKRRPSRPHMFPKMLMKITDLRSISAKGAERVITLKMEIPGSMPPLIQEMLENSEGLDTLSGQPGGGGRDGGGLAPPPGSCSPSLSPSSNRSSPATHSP

[4] = biological target: T3, Retinoic acid receptor RXR-beta (Homo sapiens, UniProt P28702); assay: Inhibition of [3H]-Targretin binding to Retinoid X receptor RXR beta
T3 sequence (P28702 whole entry): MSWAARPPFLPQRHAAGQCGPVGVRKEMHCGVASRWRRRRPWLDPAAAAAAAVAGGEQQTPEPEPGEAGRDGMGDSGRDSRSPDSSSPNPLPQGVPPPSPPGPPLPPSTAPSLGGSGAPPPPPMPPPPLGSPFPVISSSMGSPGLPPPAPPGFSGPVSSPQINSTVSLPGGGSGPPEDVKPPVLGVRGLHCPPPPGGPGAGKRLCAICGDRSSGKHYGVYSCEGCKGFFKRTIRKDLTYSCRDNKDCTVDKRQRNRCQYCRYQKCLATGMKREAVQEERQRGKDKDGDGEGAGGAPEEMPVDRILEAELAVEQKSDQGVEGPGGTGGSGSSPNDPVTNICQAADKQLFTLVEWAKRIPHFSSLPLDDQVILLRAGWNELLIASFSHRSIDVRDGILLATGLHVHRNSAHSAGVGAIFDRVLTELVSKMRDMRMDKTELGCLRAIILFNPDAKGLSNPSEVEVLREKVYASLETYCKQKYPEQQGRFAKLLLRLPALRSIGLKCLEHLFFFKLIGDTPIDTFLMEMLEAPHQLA
Procedure, shortened: (§3)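 Recombinant receptors were expressed in a baculovirus system. Test ligands competed with [3H]Targretin (LGD1069) for binding. Ki values were derived by the Cheng–Prusoff method.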

[5] = biological target: T4, Retinoic acid receptor beta (Homo sapiens, UniProt P10826); assay: Inhibition of [3H]ATRA binding to Retinoic acid receptor RAR beta; procedure, shortened: as §2
T4 sequence (P10826 whole entry): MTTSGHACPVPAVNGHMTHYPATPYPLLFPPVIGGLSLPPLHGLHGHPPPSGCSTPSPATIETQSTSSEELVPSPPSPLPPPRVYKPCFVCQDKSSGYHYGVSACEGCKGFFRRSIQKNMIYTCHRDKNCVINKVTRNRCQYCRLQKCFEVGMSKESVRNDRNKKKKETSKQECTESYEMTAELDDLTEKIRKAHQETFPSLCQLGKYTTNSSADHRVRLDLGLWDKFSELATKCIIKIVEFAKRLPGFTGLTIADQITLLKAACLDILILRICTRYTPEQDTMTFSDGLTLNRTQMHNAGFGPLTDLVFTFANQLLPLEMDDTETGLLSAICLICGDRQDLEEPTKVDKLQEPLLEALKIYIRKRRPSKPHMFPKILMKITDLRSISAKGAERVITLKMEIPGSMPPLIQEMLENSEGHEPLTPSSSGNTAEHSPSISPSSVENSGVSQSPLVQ

[6] = biological target: T3, Retinoic acid receptor RXR-beta; assay: Transcriptional activation of Retinoid X receptor RXR beta
Procedure, shortened: (§4)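 In transiently cotransfected CV-1 cells, the receptor vector was paired with a reporter (RXRβ: CPRE-tk-Luc; RXRγ: CRBPII-tk-Luc) plus an RSV-β-Gal internal control. Compound was tested at 1 x 10^-12 to 1 x 10^-5 M in log dilutions. Luciferase was corrected by β-galactosidase and expressed as % of the 9-cis-RA maximum to give EC50. Three experiments, triplicate points.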

[7] = biological target: T4, Retinoic acid receptor beta; assay: Transcriptional activation of Retinoic acid receptor RAR beta; procedure, shortened: as §1
[8] = biological target: T5, Retinoic acid receptor RXR-alpha (Homo sapiens, UniProt P19793); assay: Transcriptional ativation of Retinoid X receptor RXR alpha
T5 sequence (P19793 whole entry): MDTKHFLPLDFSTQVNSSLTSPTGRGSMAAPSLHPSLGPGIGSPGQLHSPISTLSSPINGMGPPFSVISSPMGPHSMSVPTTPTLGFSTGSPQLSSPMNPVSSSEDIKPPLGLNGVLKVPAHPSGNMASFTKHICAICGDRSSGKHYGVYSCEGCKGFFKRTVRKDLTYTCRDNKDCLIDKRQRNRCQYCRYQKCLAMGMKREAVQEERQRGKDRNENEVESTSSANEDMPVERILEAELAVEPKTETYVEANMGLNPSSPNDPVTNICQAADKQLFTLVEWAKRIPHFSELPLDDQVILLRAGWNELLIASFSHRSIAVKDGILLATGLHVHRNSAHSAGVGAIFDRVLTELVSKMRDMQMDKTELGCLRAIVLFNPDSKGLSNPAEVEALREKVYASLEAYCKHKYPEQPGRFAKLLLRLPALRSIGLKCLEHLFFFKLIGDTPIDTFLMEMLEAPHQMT

[9] = biological target: T6, Retinoic acid receptor RXR-gamma (Homo sapiens, UniProt P48443); assay: Inhibition of [3H]targretin binding to Retinoid X receptor RXR gamma; procedure, shortened: as §3
T6 sequence (P48443 whole entry): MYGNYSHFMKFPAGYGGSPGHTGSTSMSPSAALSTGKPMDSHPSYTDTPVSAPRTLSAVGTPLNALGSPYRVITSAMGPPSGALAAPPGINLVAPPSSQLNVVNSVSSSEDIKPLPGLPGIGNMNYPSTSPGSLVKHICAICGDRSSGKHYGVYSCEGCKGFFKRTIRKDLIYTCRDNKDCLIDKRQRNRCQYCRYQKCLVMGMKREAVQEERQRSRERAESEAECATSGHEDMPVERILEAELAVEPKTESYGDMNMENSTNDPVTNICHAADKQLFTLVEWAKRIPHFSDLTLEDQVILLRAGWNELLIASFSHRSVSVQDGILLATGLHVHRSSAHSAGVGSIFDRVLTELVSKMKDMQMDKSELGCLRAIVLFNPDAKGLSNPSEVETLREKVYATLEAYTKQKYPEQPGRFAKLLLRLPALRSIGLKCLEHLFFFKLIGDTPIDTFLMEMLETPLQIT

[10] = biological target: T2, Retinoic acid receptor alpha; assay: Transcriptional activation of Retinoic acid receptor RAR alpha; procedure, shortened: as §1
[11] = biological target: T6, Retinoic acid receptor RXR-gamma; assay: Transcriptional activation of Retinoid X receptor RXR gamma; procedure, shortened: as §4
[12] = biological target: T5, Retinoic acid receptor RXR-alpha; assay: Inhibition of [3H]targretin binding to Retinoid X receptor RXR alpha

SMILES	EC50 [1]	Ki [2]	Ki [3]	Ki [4]	Ki [5]	EC50 [6]	EC50 [7]	EC50 [8]	Ki [9]	EC50 [10]	EC50 [11]	Ki [12]
CCCOc1cc2c(cc1\C(C)=C/C=C/C(C)=C/C(=O)O)C(C)(C)CCC2(C)C	192 nM	6090 nM	1790 nM	9 nM	2590 nM	–	–	–	–	–	–	–
COc1cc2c(cc1\C(C)=C/C=C/C(C)=C/C(=O)O)C(C)(C)CCC2(C)C	17 nM	437 nM	306 nM	2 nM	400 nM	8 nM	8 nM	5 nM	4 nM	40 nM	9 nM	2 nM
CCOc1cc2c(cc1\C(C)=C/C=C/C(C)=C/C(=O)O)C(C)(C)CCC2(C)C	121 nM	4210 nM	2580 nM	12 nM	3120 nM	9 nM	31 nM	8 nM	17 nM	–	7 nM	4 nM
